Here are results for five molecules from ChEMBL document CHEMBL4627320, “Discovery of CRBN E3 Ligase Modulator CC-92480 for the Treatment of Relapsed and Refractory Multiple Myeloma” (J Med Chem, 2020).

In brackets after ≈: the same amount, converted by molar mass. Activity calls are given as the source filed them. The rule behind the calls is not given here.

Series [1] can be described thus: Cmax in Sprague-Dawley rat at 10 mg/kg, po. The format is ADME, organism-based. Also on record: dose 10 mg/kg, route oral. To be noted: in vivo. The method in brief:
(§1)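 Sprague-Dawley rats given 10 mg/kg orally as a suspension in 0.5% CMC / 0.25% Tween-80 / water; plasma exposure followed.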

A short description of series [2]: Cmax in monkey at 3 mg/kg, po. Type of series: ADME, organism-based, Macaca mulatta. Also on record: dose 3 mg/kg, route oral. To be noted: rhesus monkey, in vivo.
Series [3] can be described thus: AUC (0 to infinity) in Sprague-Dawley rat at 10 mg/kg, po. The format is ADME, organism-based. Also on record: dose 10 mg/kg, route oral, time infinity. Conditions: in vivo. The procedure, abridged:
as §1

A short description of series [4]: Drug metabolism in assay cell medium assessed as compound racemization measured within 24 hrs. The format is physicochemical. The procedure, abridged:
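Compound held in the same cell medium used for the H929 R10-1 antiproliferation assay; enantiomer levels followed by chiral monitoring over 24 h.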

A short description of series [5]: AUC (0 to infinity) in monkey at 3 mg/kg, po. Type of series: ADME, organism-based, Macaca mulatta. Also on record: dose 3 mg/kg, route oral, time infinity. To be noted: rhesus monkey, in vivo.
In series [6] the target is Protein cereblon/DNA damage-binding protein 1 (Homo sapiens, UniProt Q96SW2). The series is described as follows: Displacement of Cy5-conjugated CELMoD from N-terminal 6-His tagged CRBN (1 to 442 residues) (unknown origin)/DDB1 (1 to 1140 residues) (unknown origin) incubated for 10 mins by FRET assay. The format is protein assay.
Series [7] is described as follows: Drug metabolism in monkey assessed as compound racemization at 3 mg/kg, po relative to compound AUC. Conditions: rhesus monkey, in vivo. The format is ADME, organism-based, Macaca mulatta.
The species named for series [8] is Homo sapiens. Description: (§2) Antiproliferative activity against lenalidomide-resistant human H929-R10-1 cells incubated for 5 days by CellTiter-Glo assay. Type of series: functional. The method in brief:
(§3)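 H929 R10-1 cells kept in log phase at 37°C, 5% CO₂, and plated at 5000 cells/well. Compounds were added as 10-point duplicate curves starting at 10µM with 1:3 dilutions, in 0.1% DMSO, final volume 40µl. Plates were incubated for 5 days. Viability was read by CellTiter-Glo luminescence after 1 h at room temperature in the dark. IC50 is the mean of ≥3 separate determinations.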

For series [9], the species on record is Homo sapiens. The series is described as follows: Induction of apoptosis in lenalidomide-resistant human H929-R10-1 cells assessed as increase in cleaved PARP level after 72 hrs by Western blot analysis. Type of series: functional. The method in brief:
(§4)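 H929 R10-1 cells treated with DMSO or compound (1–100 nM) for 72 h, washed in PBS, lysed in NP-40/Tris pH 8 buffer with protease and phosphatase inhibitors; clarified lysates immunoblotted for p27, cleaved caspase-1, -3, -7 and cleaved PARP, with β-tubulin, using fluorescent secondary antibodies.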
On the technique in general: Immunoblotting shows a protein as a band on a membrane.

The species entered for series [10] is Homo sapiens. Description: Induction of apoptosis in lenalidomide-resistant human H929-R10-1 cells assessed as increase in cleaved caspase3 level at 1 to 100 nM after 72 hrs by Western blot analysis. The format is functional. The procedure, abridged: as §4
The species named for series [11] is Homo sapiens. Description: Induction of apoptosis in lenalidomide-resistant human H929-R10-1 cells assessed as p27 stabilization at 1 to 100 nM after 72 hrs by Western blot analysis. The format is functional. The procedure, abridged:
as §4

The species entered for series [12] is Homo sapiens. The series is described as follows: Induction of apoptosis in lenalidomide-resistant human H929-R10-1 cells assessed as increase in cleaved caspase7 level at 1 to 100 nM after 72 hrs by Western blot analysis. Type of series: functional. The procedure, abridged:
as §4

The species named for series [13] is Homo sapiens. Description: Induction of apoptosis in lenalidomide-resistant human H929-R10-1 cells assessed as caspase3 induction at 1 uM measured over 150 hrs by live cell imaging analysis. The format is functional. The method in brief: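 Lenalidomide-refractory H929 R10-1 cells were treated at concentrations from 1 nM to 1 μM. Caspase-3 induction was quantified by live-cell imaging over 150 h.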

The species named for series [14] is Homo sapiens. Description: Induction of apoptosis in lenalidomide-resistant human H929-R10-1 cells assessed as increase in cleaved caspase1 level at 1 to 100 nM after 72 hrs by Western blot analysis. Type of series: functional. The procedure, abridged: as §4
The nature of series [15]: Metabolic stability in human liver S9 fraction assessed as parent compound remaining after 60 mins. The format is ADME, subcellular. To be noted: read-out: Stability. The procedure, abridged: (§5)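 Compound incubated with human or rat liver S9 fraction; percent parent remaining at 60 min.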
Series [16] can be described thus: Clearance in Sprague-Dawley rat at 2 mg/kg, iv. To be noted: in vivo. Type of series: ADME, organism-based.
Series [17] can be described thus: Oral bioavailability in Sprague-Dawley rat at 10 mg/kg. The format is ADME, organism-based. Conditions: in vivo. The procedure, abridged: as §1
A short description of series [18]: Efflux ratio of permeability across apical to basolateral side in human Caco2 cells. The format is ADME, cell-based. To be noted: Caco-2.
Series [19] is described as follows: Antitumor activity against human NCI-H929-1051 cells xenografted in CB17 SCID mouse assessed as reduction in tumor volume at 3 mg/kg, po qd for 21 days measured post last dose by caliper method relative to control. Also noted: scale not given: the % may be the effect or the level left. Type of series: functional. The method in brief:
(§6)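 Female CB17 SCID mice, 6-8 weeks old, were inoculated subcutaneously with 10×10⁶ NCI-H929-1051 cells, which had been expanded in 10 μM lenalidomide. At about 150 mm³ the mice were randomized (n=8-10/group) and dosed orally once daily for 21 days, with a vehicle control group. Tumors were measured by caliper twice weekly and volume was taken as width²×length/2. Final volumes were taken after the last dose. Data are mean ± SEM.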

The nature of series [20]: Metabolic stability in rat liver S9 fraction assessed as parent compound remaining after 60 mins. Type of series: ADME, subcellular. Conditions: read-out: Stability. The method in brief:
as §5

Series [21] can be described thus: Antitumor activity against human NCI-H929-1051 cells xenografted in CB17 SCID mouse assessed as reduction in tumor volume at 1 mg/kg, po qd for 21 days measured post last dose by caliper method relative to control. Type of series: functional. Also noted: scale not given: the % may be the effect or the level left. The procedure, abridged: as §6
Series [22] is described as follows: Tmax in Sprague-Dawley rat at 10 mg/kg, po. To be noted: in vivo. The format is ADME, organism-based. The procedure, abridged: as §1
A short description of series [23]: Solubility of the compound at pH 5. The format is physicochemical. Conditions: buffer.
The species entered for series [24] is Homo sapiens. The series is described as follows: Induction of apoptosis in lenalidomide-resistant human H929-R10-1 cells assessed as caspase3 induction at 1 nM measured over 150 hrs by live cell imaging analysis. Type of series: functional. The procedure, abridged: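 Lenalidomide-refractory H929 R10-1 cells treated at 1 nM to 1 μM; caspase-3 induction quantified by live cell imaging over 150 h.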

A short description of series [25]: Antitumor activity against human NCI-H929-1051 cells xenografted in CB17 SCID mouse assessed as reduction in tumor volume at 10 mg/kg, po qd for 21 days measured post last dose by caliper method relative to control. Type of series: functional. Also noted: scale not given: the % may be the effect or the level left. The method in brief:
as §6
For orientation: In xenograft studies the graft and the host belong to different species.

Series [26] in a line: as §2. Type of series: functional. Conditions: 120 h. The method in brief: as §3
Series [27] addresses T1, D(2) dopamine receptor (Homo sapiens, UniProt P14416). The series is described as follows: Inhibition of D2S (unknown origin) at 10 uM relative to control.
The target in series [28] is D(2) dopamine receptor (Rattus norvegicus) (UniProt P61169). Description: In vivo agonist activity at D2S in rat assessed as suppression of gut motility administered daily for 7 days. Type of series: functional, organism-based.
In another series the test system is PBMC. The series is described as follows: Cytotoxicity against PBMC (unknown origin). The format is cell-based.
In series [29] the target is Protein cereblon/Zinc finger protein Aiolos (Homo sapiens, UniProt Q96SW2+Q9UKT9). Description: Induction of CRBN-mediated pLOC-ePL-tagged aiolos (unknown origin) degradation in human DF15 cells assessed as minimum protein remaining incubated for 4 hrs by luminescence based beta-galactosidase enzyme fragmentation complementation assay. The format is cell-based.
For series [30], the target named is Adrenergic receptor alpha-1 (Homo sapiens) (UniProt P35348+P25100+P35368). Description: Inhibition of adrenergic receptor alpha1 (unknown origin) at 10 uM relative to control. The format is protein assay.
Series [31] concerns the target Protein cereblon/Eukaryotic peptide chain release factor GTP-binding subunit ERF3A (Homo sapiens, UniProt P15170+Q96SW2). The series is described as follows: Induction of CRBN-mediated pLOC-ePL-tagged GSPT1 (unknown origin) degradation in human DF15 cells assessed as minimum protein remaining incubated for 4 hrs by luminescence based beta-galactosidase enzyme fragmentation complementation assay. The format is cell-based.

Series [32] concerns the target T1, D(2) dopamine receptor. The series is described as follows: Agonist activity at D2S (unknown origin).

The Cmax is the highest concentration seen after dosing. Broadly, the AUC(0-inf) is the area under the concentration-time curve extrapolated to infinity. For orientation: IC50 means the concentration needed to halve the response being measured. For the molecule `N#Cc1ccc(N2CCN(Cc3ccc(COc4cccc5c4CN([C@@H]4CCC(=O)NC4=O)C5=O)cc3)CC2)c(F)c1`, the values for the Cmax in [1] and in [2] were 60 nM and 16 nM, respectively. Also, the total exposure AUC(0-inf) in series [3] came out at 0.5 µM·h; in [5] it was 0.1 µM·h. Moreover, the Drug metabolism entry is “Metabolite_Detected” in [4] and under 9% in series [7]. For the same molecule, the IC50 in series [6] was found to be 4510 nM.

Turning to `Nc1cccc2c1C(=O)N(C1CCC(=O)NC1=O)C2=O` (stereo unspecified), the result in the series listed under Homo sapiens [8], in the series listed under Homo sapiens [9], in the series listed under Homo sapiens [10], in the series listed under Homo sapiens [11], in the series filed under Homo sapiens [12] and in the series filed under Homo sapiens [14] was inactive. Besides, the outcome in the series listed under Homo sapiens [13] was Active.

What is called clearance is a measure of how efficiently the substance is removed, as volume per time. Usually bioavailability stands for dose-corrected exposure relative to a reference, in per cent. One may read the efflux ratio as the permeability from basolateral to apical divided by that in the opposite direction, in the common usage. As a reminder, the Tmax is the time at which the peak concentration occurs. A word on the solubility: it is how much of the substance goes into solution per volume. Consider `N#Cc1ccc(N2CCN(Cc3ccc(COc4cccc5c4CN([C@H]4CCC(=O)NC4=O)C5=O)cc3)CC2)c(F)c1` [MEZIGDOMIDE], for which the remaining at 1 h in series [15] was 99%; in [20] it was 100%. Moreover, the clearance in [16] worked out at 6.8 mL/min/kg. Further, the highest concentration (Cmax) amounted to 3200 nM in [1] and 220 nM in [2]. The same molecule had a bioavailability in series [17] of 38%. The result in the series filed under Homo sapiens [9], in the series filed under Homo sapiens [10], in the series listed under Homo sapiens [11], in the series listed under Homo sapiens [12], in the series filed under Homo sapiens [24] and in the series filed under Homo sapiens [14] was Active. Also, the efflux ratio in [18] was determined as 1. For the same molecule, the Activity was 83.8% in series [19], 75.3% in [21] and 85.7% in [25]. In addition, the values for the total exposure AUC(0-inf) in series [3] and in [5] were 16.4 µM·h and 1.1 µM·h, respectively. The time to peak (Tmax) in [22] came to 48 min. In addition, in series [4], the Drug metabolism result is listed as “Metabolite_Detected”. In series [23], this molecule displayed a solubility of 90 µg/mL (≈ 159 µM). The molecule further gave an IC50 in [6] of 30 nM.

Usually inhibition stands for the drop in the measured response relative to a control, in per cent. Usually EC50 stands for the concentration needed to bring the measured effect to its halfway point. Take `O=C1CCC(N2Cc3c(OCc4ccc(CN5CCN(c6ccc(F)cc6F)CC5)cc4)cccc3C2=O)C(=O)N1` (racemic): the IC50 in series [26] was 1.7 nM; in [6], 55.1 to 502 nM. For the same molecule, the inhibition against D(2) dopamine receptor [27] stood at 99.1%; in [30] it was 102%. Besides, the result in series [28] was Active. Moreover, the Activity result in the series with PBMC was “Non-Toxic”. For the same molecule, the EC50 in [29] is 0.1 nM; in series [31], over 10000 nM; on D(2) dopamine receptor [32], 16 nM.

`N#Cc1ccc(N2CCN(Cc3ccc(COc4cccc5c4CN(C4CCC(=O)NC4=O)C5=O)cc3)CC2)c(F)c1` (stereo unspecified) yielded a half-inhibitory concentration (IC50) in series [26] of 1.7 nM. The results for the inhibition (on D(2) dopamine receptor [27]; in series [30]) were 54.5% and 67%, respectively. For the same molecule, the outcome in series [28] was inactive. The EC50 in series [29] is 0.1 nM; on D(2) dopamine receptor [32], over 10000 nM.
